pIC50: −log10 of the molar value. Some results are limits rather than exact numbers.

Results on 5 compounds are retold here after article PMC7887132 (Chemistry (Weinheim an der Bergstrasse, Germany), 2020).

The subject of one series is tyrosine kinases. The conditions noted are these: previously synthesized and tested; no reference given; cited from earlier work.
Another series deals with c-Met (Homo sapiens, UniProt P08581). Put plainly: Anti-protein kinase activity, c-Met. To be noted: for pIC50: read-out: Anti-protein kinase activity (IC50) c-Met; for percentage of inactivated c-Met: 1 μM of compound used as inhibitor. The format is biochemical. The gist of the method:
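ELISA kinase-kit format, run in duplicate. Met positive-control enzyme (10 μL of 0.1 unit/μL) goes into wells on ice, with kinase assay buffer containing the test compound. Kinase reaction buffer starts the reaction, 60 min at 30 °C. After washing, HRP-conjugated detection antibody PY-39 is added for 60 min at room temperature, then substrate reagent for 5–15 min, then stop solution. Absorbance is read at 450/540 nm within 30 min.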

Another series concerns the target EGFR WT (Homo sapiens, UniProt P00533). Put plainly: Anti-protein kinase activity, EGFR WT. The format is biochemical. To be noted: for pIC50: read-out: Anti-protein kinase activity (IC50) EGFR WT.
A further series concerns the target EGFR L858R (Homo sapiens, UniProt P00533, L858R). Put plainly: Anti-protein kinase activity, EGFR L858R. The conditions noted are these: read-out: Anti-protein kinase activity (IC50) EGFR L858R. The format is biochemical.
For another series, the target named is EGFR T790M /L858R (Homo sapiens, UniProt P00533, L858R/T790M). Description: Anti-protein kinase activity, EGFR T790M/L858R. The class given is biochemical. To be noted: read-out: Anti-protein kinase activity (IC50) EGFR T790M /L858R.
Another series concerns the target Abl WT (Homo sapiens, UniProt P00519). Put plainly: Anti-protein kinase activity, Abl WT. The format is biochemical. The conditions noted are these: read-out: Anti-protein kinase activity (IC50) Abl WT.
The target of another series is Abl T315I (Homo sapiens, UniProt P00519, T315I). Put plainly: Anti-protein kinase activity, Abl T315I. The conditions noted are these: read-out: Anti-protein kinase activity (IC50) Abl T315I. The format is biochemical.
Another series has as its target FLT1 (Homo sapiens, UniProt P17948). Description: Anti-protein kinase activity, FLT1. The conditions noted are these: read-out: Anti-protein kinase activity (IC50) FLT1. The format is biochemical.
The nature of the next series: Solubility in water. The class given is physicochemical.

Chain of FLT1 (P17948 27-1338): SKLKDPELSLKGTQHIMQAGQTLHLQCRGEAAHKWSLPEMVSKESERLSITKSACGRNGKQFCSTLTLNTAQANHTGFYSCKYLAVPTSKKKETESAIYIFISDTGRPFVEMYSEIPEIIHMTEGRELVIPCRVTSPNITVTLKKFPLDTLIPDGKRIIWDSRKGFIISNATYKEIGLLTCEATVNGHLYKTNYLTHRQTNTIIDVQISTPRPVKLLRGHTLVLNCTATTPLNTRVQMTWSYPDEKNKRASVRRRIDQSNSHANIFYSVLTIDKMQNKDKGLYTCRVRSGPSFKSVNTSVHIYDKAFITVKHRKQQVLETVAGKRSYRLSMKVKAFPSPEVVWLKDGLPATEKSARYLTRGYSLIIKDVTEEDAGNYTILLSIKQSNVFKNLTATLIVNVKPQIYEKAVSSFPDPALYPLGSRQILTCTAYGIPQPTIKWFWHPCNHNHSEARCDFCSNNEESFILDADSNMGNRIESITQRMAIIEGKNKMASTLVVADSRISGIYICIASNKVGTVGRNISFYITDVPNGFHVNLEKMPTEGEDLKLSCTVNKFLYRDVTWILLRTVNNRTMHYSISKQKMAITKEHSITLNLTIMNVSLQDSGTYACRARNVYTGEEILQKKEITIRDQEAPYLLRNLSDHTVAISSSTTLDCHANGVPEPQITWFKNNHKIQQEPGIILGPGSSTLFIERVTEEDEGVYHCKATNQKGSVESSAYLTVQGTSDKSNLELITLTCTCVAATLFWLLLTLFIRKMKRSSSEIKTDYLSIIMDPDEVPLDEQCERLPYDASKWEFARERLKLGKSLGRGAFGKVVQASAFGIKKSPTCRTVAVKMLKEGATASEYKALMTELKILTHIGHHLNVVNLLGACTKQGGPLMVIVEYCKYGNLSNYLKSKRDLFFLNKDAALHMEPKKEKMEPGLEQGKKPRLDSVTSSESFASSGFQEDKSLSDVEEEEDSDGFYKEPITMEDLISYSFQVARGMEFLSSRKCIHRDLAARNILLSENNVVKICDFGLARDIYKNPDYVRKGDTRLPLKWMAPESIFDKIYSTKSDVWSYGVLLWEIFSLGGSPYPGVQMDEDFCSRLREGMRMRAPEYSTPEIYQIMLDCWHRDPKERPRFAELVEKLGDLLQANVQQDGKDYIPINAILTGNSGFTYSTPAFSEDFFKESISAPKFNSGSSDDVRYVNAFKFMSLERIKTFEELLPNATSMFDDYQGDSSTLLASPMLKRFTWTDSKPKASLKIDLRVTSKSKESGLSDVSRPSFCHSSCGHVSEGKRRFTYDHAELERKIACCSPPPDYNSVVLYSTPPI
Chain of c-Met (P08581 25-1390): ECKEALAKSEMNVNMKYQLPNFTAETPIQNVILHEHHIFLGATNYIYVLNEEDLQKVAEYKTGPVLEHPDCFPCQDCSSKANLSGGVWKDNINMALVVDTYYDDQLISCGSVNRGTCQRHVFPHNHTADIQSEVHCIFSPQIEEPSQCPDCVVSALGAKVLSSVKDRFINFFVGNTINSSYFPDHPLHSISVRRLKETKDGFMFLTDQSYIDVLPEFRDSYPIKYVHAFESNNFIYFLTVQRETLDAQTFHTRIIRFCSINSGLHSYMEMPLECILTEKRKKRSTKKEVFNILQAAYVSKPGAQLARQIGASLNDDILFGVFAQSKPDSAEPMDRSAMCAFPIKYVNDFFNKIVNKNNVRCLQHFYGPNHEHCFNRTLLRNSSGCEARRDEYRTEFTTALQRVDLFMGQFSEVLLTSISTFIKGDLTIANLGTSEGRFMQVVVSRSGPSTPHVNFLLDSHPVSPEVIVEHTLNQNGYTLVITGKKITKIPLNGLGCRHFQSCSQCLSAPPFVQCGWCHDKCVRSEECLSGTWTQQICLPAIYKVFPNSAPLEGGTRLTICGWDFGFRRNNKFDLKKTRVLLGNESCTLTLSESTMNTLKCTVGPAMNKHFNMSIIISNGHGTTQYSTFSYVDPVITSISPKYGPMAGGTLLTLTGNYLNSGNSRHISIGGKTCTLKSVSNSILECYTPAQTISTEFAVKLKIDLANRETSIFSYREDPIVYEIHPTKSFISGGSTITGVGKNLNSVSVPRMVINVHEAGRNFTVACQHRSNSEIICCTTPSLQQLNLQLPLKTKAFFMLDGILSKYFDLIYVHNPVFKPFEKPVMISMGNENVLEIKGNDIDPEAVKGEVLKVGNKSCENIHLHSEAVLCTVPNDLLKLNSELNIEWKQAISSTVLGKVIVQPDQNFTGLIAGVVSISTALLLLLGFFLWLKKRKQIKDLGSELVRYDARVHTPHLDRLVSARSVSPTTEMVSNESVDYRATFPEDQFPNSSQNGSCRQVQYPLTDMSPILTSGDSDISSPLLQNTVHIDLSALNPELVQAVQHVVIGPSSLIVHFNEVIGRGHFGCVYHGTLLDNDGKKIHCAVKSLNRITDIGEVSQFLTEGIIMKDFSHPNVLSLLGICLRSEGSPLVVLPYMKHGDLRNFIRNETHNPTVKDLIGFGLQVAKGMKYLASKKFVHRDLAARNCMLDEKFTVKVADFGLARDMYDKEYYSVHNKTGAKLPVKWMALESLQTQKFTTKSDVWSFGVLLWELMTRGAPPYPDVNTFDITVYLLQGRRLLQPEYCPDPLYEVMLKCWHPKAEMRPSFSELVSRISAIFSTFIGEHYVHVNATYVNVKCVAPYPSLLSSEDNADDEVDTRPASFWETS

“2,6-di(thiazol-4-yl)pyridinophane [compound 5]”: the “inhibitory activity as tyrosine kinases inhibitor” value in the series on tyrosine kinases was “didn’t show any inhibitory activity”.
Turning to “2,15-Diaza-2,15-diheptanoyl[3.3](2,2’)(4,4’-bithiazolophane) [compound 3]”, the pIC50 at c-Met, at EGFR WT, at EGFR L858R, at EGFR T790M /L858R, on Abl WT and at Abl T315I was less than 6.00 each time. Moreover, the pIC50 on FLT1 is less than 6.00. Besides, in the series “Solubility in water”, the solubility in water result was “only slightly soluble in water”.
As to “2,15-diaza-2,15-bis(tert-butoxycarbonyl)[3.3](2,2’)(4,4’-bithiazolophane) [compound 1]”, the “percentage of inactivated c-Met” value on c-Met is 59%. The pIC50 on c-Met is 6.22; at EGFR WT it was less than 6.00; at EGFR L858R, less than 6.00; at EGFR T790M /L858R, less than 6.00; at Abl WT, less than 6.00; at Abl T315I, less than 6.00. The pIC50 on FLT1 was less than 6.00. Also, the “inhibition of EGFR WT (in words)” value against EGFR WT is “partial inhibition”. In addition, the “percentage of inactivated EGFR WT” value at EGFR WT (1 μM of compound used as inhibitor) is given as 44%. Also, the solubility in water entry in “Solubility in water” is reported as “only slightly soluble in water”.
As to “2,15-diaza[3.3](2,2’)(4,4’-bithiazolophanium) dichloride [compound 2]”, the “anti-c-Met activity (in words)” value on c-Met is “showed anti-c-Met activity”. In addition, at c-Met, the “percentage of inactivated c-Met” value worked out at 33%. Further, the pIC50 on c-Met, at EGFR WT, at EGFR L858R, on EGFR T790M /L858R, at Abl WT and at Abl T315I was less than 6.00 in each case. Also, at FLT1, the pIC50 is less than 6.00. The solubility in water entry in the series “Solubility in water” is given as “almost freely soluble in water”.
As to `CC(C)COC(=O)N1Cc2nc(cs2)-c2csc(n2)CN(C(=O)OCC(C)C)Cc2nc(cs2)-c2csc(n2)C1` [compound 4, 2,15-Bis(isobutoxycarbonyl)-2,15-diaza[3.3](2,2’)(4,4’-bithiazolophane)], on c-Met, the “anti-c-Met activity (in words)” value was “showed anti-c-Met activity”. The “percentage of inactivated c-Met” value on c-Met was found to be 5%. Further, the pIC50 at c-Met, on EGFR WT, on EGFR L858R, on EGFR T790M /L858R, on Abl WT and on Abl T315I was less than 6.00 in each case. Moreover, on FLT1, the pIC50 is less than 6.00. Also, in “Solubility in water”, the solubility in water result was “only slightly soluble in water”.
